Reference: publication PMC3449281 (Chemistry & biology, 2012)
Entries after “also recorded” stand apart in the source; their conditions may differ.

Key:
[1] = target: purified firefly luciferase (FLuc) (Photinus pyralis, UniProt P08659); assay: Mode of inhibition; assay type: biochemical; conditions: IC50 shift with 1 mM D-LH2, 1 mM ATP or high CoASH
In short: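 Purified P. pyralis FLuc was run in the standard luciferase assay (10 μM ATP and D-LH2, the KM levels). Test compounds were given as 12-point titrations, 57.5 μM to 0.3 nM final. One substrate was kept at KM and the other saturating (1 mM ATP or 1 mM D-luciferin), or 500 μM CoASH was added. Fold shift = IC50 at high substrate / IC50 at KM. There were three separate tests, each in duplicate.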

[2] = system: miR-21 FLuc assay; assay: miR-21 FLuc cell-based reporter gene assay; conditions: 48-hour incubation with compound
In short: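 The cell-based reporter expresses wild-type FLuc and was optimized to detect increases in FLuc signal. Cells were exposed to test compound for 48 h. Unlike the read-through assay, there was no wash step before the detection reagent was added. Concentration–response curves were recorded.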

[3] = target: T1, purified RLuc (Renilla reniformis, UniProt P27652); conditions: highest concentration tested = 57.5 μM
T1 sequence (P27652 1-311): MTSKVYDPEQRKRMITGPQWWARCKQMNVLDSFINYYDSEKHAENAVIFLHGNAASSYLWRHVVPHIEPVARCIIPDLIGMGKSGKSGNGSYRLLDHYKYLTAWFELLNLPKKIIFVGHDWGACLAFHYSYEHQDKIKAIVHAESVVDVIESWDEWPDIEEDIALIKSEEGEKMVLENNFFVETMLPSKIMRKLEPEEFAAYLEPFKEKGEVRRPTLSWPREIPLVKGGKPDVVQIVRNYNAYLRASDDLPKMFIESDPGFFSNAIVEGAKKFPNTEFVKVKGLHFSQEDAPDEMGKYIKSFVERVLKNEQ

Chain of purified firefly luciferase (FLuc) (P08659 whole entry): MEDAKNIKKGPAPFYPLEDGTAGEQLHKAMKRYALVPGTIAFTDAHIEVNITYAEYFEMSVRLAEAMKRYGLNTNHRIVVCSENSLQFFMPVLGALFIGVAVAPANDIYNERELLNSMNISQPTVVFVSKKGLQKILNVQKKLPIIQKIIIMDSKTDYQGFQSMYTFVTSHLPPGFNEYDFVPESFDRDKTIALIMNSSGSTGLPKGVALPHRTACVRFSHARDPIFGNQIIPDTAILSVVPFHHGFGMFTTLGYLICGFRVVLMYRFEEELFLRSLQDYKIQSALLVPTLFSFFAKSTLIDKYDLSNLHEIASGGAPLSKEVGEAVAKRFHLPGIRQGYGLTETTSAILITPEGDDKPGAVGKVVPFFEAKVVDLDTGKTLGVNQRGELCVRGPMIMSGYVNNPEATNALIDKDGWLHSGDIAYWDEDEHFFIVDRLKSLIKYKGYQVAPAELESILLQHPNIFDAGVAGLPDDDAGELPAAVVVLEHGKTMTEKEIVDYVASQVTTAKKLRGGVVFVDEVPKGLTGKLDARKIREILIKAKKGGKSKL

Cn1c(NN=Cc2cc3ccccc3nc2Cl)nc2ccccc21 [CID:4216593]
Mode of inhibition (substrate competition) [1]: competitive with both D-LH2 and ATP; also recorded: significantly reduced by either ATP or D-LH2

COc1ccc(-c2nc3ccccc3s2)cc1O [CID: 976322]
Mode of inhibition (substrate competition) [1]: ATP was found to enhance inhibitor binding

CC(C)(C)C(=O)Nc1ccc(-c2nc3ccccc3s2)cc1 [CID: 16015828]
Effect on FLuc signal in cell-based miR-21 assay [2]: strong activation

CC(=NNC(=O)c1ccccc1NC(=O)c1ccc(Cl)cc1)c1ccncc1 [CID: 16193026]
Mode of inhibition (substrate competition) [1]: only ATP

O=C(Nc1ccccc1C(=O)O)c1cccc(S(=O)(=O)Nc2ccc(Br)cc2)c1 [compound 1087370]
Activity in RLuc assay [3]: RLuc-active

O=C(Nc1ccccc1C(=O)O)c1cc(S(=O)(=O)Nc2cccc(F)c2)ccc1Cl [compound 1105141]
Activity in RLuc assay [3]: RLuc-active
